# From PubChem BioAssay
# Not all results are given here.
# Apaf-1 act – activates human Apaf-1 apoptosome; O14727; Apaf-1 apoptosome caspase-3 activation, DEVD-Rh110 fluorescence; stronger effect = lower value; activity change, negative = activation, % at 20 µM; hit rate 0.31% among 330,000;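 active means activity change at or below -40% at 20 µM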
#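 system = biochemical Apaf-1 apoptosome reconstitution | buffer or medium = 20 mM HEPES pH 7.5 with CHAPS, BSA | also added = dATP and cytochrome c as apoptosome triggers, (Z-DEVD)2-Rh110 substrate | incubation = 30 min compound preincubation and 50 min reaction, both room temperature | measured by = fluorescence, 540 nm emission, 480 nm excitation | read-out basis = Caspase-3 cleavage activity downstream of Apaf-1 activation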
# Rh110 act interf – Rh110 signal interference in Apaf-1 activator counter-screen; Rh110 fluorescence interference, quenched caspase reaction, Ex480/Em540; 980 tested, under 10 active; fluorescence interference (activity change), % at 20 µM, hits read low; shares compounds with Apaf-1 act;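 active means mean activity change at or below -40% when tested at 20 µM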
# Apaf-1 act conf2 – Apaf-1 (human) activation, single-dose confirmed | shares compounds with Apaf-1 act | activity change, negative = activation, % at 20 µM | reconstituted apoptosome caspase-3 activity, DEVD-Rh110 fluorescence; stronger effect = lower value | hit rate 5% among 980;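 active means mean activity change at or below -40%, meaning activation of 40% or more, at 20 µM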
# Active calls of the source: *; . = not tested or not shown.
SMILES,Apaf-1 act,Rh110 act interf,Apaf-1 act conf2
CCOC(=O)c1c2ccc(OCC(=O)NN)cc2n2ccccc12,42,.,.
CCOc1ccc(Cc2nnc(SCC(=O)Nc3ccc(C(C)=O)cc3)[nH]c2=O)cc1,-416*,8,22
CN1/C(=C\C(=O)COC(=O)c2ccc([N+](=O)[O-])o2)C(C)(C)c2ccccc21,56,.,.
Oc1cccc(/C=N/Nc2cc(N3CCCC3)nc(N3CCCC3)n2)c1,97,.,.
Cc1ccc(NC(=O)C2CCN(C(=O)[C@@H]3Cc4ccccc4CN3)CC2)c(C)c1,-72*,-4,9
CCCCCCSc1ccc(-c2nc3ccc(C)cn3c2NCc2ccccc2)cc1OC,41,.,.
CCC(=O)N(CCc1ccccc1C)Cc1cc2cc3c(cc2[nH]c1=O)OCO3,41,.,.
O=C(N/N=C/c1ccc(-c2ccccc2[N+](=O)[O-])o1)c1cncc(Br)c1,81,.,.
COC(=O)C1=C(C)N(Cc2ccccc2)C(=NCc2cc(OC)c(OC)c(OC)c2)N[C@H]1c1ccc(Br)cc1,55,.,.
[O-][n+]1cccc2c(Br)cc(Br)c(O)c21,73,.,.
Cc1cc(NC(=O)CCC(=O)N(CC(=O)NCC2CCCO2)Cc2ccc(F)cc2)no1 (stereo not given),-45*,-2,2
CCCCCCCCCCOC(=O)Cn1c(COc2ccccc2OC)[n+](C)c2ccccc21,71,.,.
CCN1CCc2c(sc(NC(=O)c3cc4ccccc4cc3OC)c2C(N)=O)C1,65,.,.
COc1cc(/C=C2/C(=O)N(c3ccc(Br)cc3)N=C2C)cc(OC)c1OC,94,.,.
CC1=NN(c2ccc(C(F)(F)F)cn2)C(=O)C1,62,.,.
CC(=O)c1c(-c2ccccc2)c2cc(Cl)ccc2[nH]c1=O,-49*,-2,8
COc1ccc(OC)c(C2CC(=O)N3CN(c4cccc(Cl)c4)CSC3=C2C#N)c1 (stereo not given),81,.,.
Nc1ccc(N2CCOCC2)c2nonc12,84,.,.
COC(=O)C1=C(C)N(Cc2ccccc2)C(=NCC(C)C)N[C@H]1c1cccc(C(F)(F)F)c1,58,.,.
CCc1ccccc1NC(=O)COC(=O)c1cccs1,-104*,12,9
CNS(=O)(=O)/C=C/c1ccccc1,-407*,-8,11
Cc1ccc(S(=O)(=O)N2CCN(c3nc(CN4CCCC4)nc4sc(C)c(C)c34)CC2)cc1,48,.,.
COC(=O)c1cc(C)nc2c1C(=O)C(=O)C=C2N1CCOCC1,99,.,.
O=C(NC(Cc1ccc2c(c1)OCO2)C(=O)NC(Cc1ccccc1)C(=O)O)c1ccccc1 (stereo not given),-42*,.,.
CC(NC(=O)Nc1ccc(F)cc1)c1ccc2c(c1)OCO2 (stereo not given),-71*,21,0
SMILES,Apaf-1 act,Rh110 act interf,Apaf-1 act conf2
COc1ccc2nc(C)cc(N/N=C/c3ccccc3)c2c1,50,.,.
COC(=O)C1=C(C)N(CC2CC2)C(=NCc2cccc(C(F)(F)F)c2)N[C@H]1c1ccccc1,57,.,.
CCOC(=O)C1=C(C)Nc2nc(SCC)nn2C1c1ccc(OC)cc1 (stereo not given),-56*,15,16
CCc1cc2c(NCc3ccco3)ncnc2s1,-110*,0,2
CC(C)(C)C(=O)NC1=NN(c2c(Cl)cc(Cl)cc2Cl)C(=O)C1,68,.,.
CCSCCC(NC1=CC(=O)CC(C)(C)C1)C(=O)O (stereo not given),49,.,.
CC(C)C[C@@H]1CN=C(N)N1C[C@@H]1CCCN1C[C@H](C)N1C[C@@H](Cc2ccccc2)N(CCCC2CCCC2)C1=N,55,.,.
CCC[C@@H](CN1CCC[C@H]1CN1C(N)=NC[C@@H]1Cc1ccccc1)N1C[C@@H](Cc2ccccc2)N(CCc2ccc(Cl)c(Cl)c2)C1=N,78,.,.
O=[N+]([O-])c1cc(CN2CCN(c3cccc(C(F)(F)F)c3)CC2)c2cccnc2c1O,42,.,.
COc1ccc2c(c1)Cc1sc(NC(=O)c3cccs3)nc1-2,87,.,.
COc1cccc(-c2[nH]nc3c2C(c2ccsc2)C(C#N)=C(N)O3)c1 (stereo not given),60,.,.
CCCNc1c(F)c(F)c2c(C)c3ccccc3nc2c1F,51,.,.
Cc1ccc(N2C(=O)[C@@H]3[C@H](C2=O)C2c4ccccc4C=CN2[C@@H]3C(=O)c2ccco2)c(C)c1 (stereo not given in full),87,.,.
COc1cccc(-c2nnc(SC(C(=O)c3c[nH]c4ccccc34)c3ccccc3)n2C)c1 (stereo not given),43,.,.
O=C(O)CC(NC(=O)c1sc2ccccc2c1Cl)c1ccc(OC2CCCC2)cc1 (stereo not given),44,.,.
OCCN1CCN(CC/C=C2/c3ccccc3Sc3ccc(C(F)(F)F)cc32)CC1,58,.,.
CCC(C)(C)c1ccc(OCCCC[n+]2ccccc2)c(C(C)(C)CC)c1,51,.,.
COc1ccccc1C(=O)NC(CCSC)C(=O)N1CCC(Cc2ccccc2)CC1 (stereo not given),44,.,.
NC(=O)/C(=C/c1ccc2c(c1)OCO2)NC(=O)c1ccco1,-44*,1,1
O=C(NCCOc1nc(N2CCCCC2)nc(N2CCCCC2)n1)Nc1ccccc1,41,.,.
Cc1ccc(NC2=CC(=O)C(=O)c3ccccc32)cc1,87,.,.
CN(CC(=O)Nc1ccccc1N1CCOCC1)CC(=O)Nc1ccc(F)c(F)c1F,-72*,8,12
Cc1cc(F)c(F)c(C(=O)N2CCCCC2C)c1Cl (stereo not given),-116*,4,18
CCOC(=O)N1CCC(NC(=O)CCC(=O)N2CCOc3ccccc32)CC1,-305*,4,8
COC(=O)C1=C(C)N(Cc2ccccc2)C(=NCc2cc(OC)c(OC)c(OC)c2)N[C@H]1CCc1ccccc1,48,.,.
SMILES,Apaf-1 act,Rh110 act interf,Apaf-1 act conf2
N#Cc1c(N)sc(=S)c2c1CCN(Cc1ccccc1)C2,96,.,.
CC1=C(CC(=O)c2ccccc2)C(=O)c2ccccc2C1=O,45,.,.
O=C(Nc1ncccn1)c1cccc(F)c1,-48*,1,10
Cc1ccccc1Cn1cc(/C=N/n2cnnc2)c2ccccc21,-57*,1,11
Cc1c(/C(O)=C2/C(=O)C(=O)N(CCN3CCOCC3)C2c2cccs2)cnn1-c1ccccc1 (stereo not given),-424*,17,16
O=C(Nc1ccc(N2CCCC2)cc1)C(Cl)c1ccccc1 (stereo not given),65,.,.
COC(=O)CCC(=O)OC1(C)C(=O)C2=CN(C3CCCC3)C(c3ccc(OC)cc3)=CC2=C(Br)C1=O (stereo not given),64,.,.
